From PubChem
UBC9 SUMO inh = blocks human SUMOylation mediated by UBC9; P63279; HTRF SUMOylation assay, SAE1/SAE2 + UBC9, in vitro; inhibition, % at 35 µM; 290,000 tested, 0.36% active; AID 2006; in the data active = inhibition above about 50%, passing the limit was not always enough
Target sequence (P63279 whole entry, looked up): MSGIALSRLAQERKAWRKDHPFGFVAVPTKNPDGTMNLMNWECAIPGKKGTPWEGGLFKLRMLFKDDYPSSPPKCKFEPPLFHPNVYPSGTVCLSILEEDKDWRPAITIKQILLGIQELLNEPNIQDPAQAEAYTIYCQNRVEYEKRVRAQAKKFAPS
PAD4 FP inh = inhibitors of human PAD4; recombinant PAD4, RCA probe fluorescence polarization; inhibition, % at 6.36 µM; 330,000 tested, 0.41% active;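 active = percent inhibition above a cutoff equal to the mean of all tested compounds plus 3 SD, cut at about 15% in these data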;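 note: 0% = PAD4 with RCA probe and DMSO and 100% = probe without PAD4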
GSTO1 counter = counter-screen for RBBP9 inhibitors: inhibitors of human GSTO1. recombinant GSTO1, activity-based probe fluorescence polarization. inhibition, % at 5.96 µM. 300,000 tested, 1.1% active. AID 1974;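 active = inhibition above the campaign mean inhibition plus 3 SD, cut at about 35% in these data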;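 note: 0% = GSTO1-1 with DMSO and 100% = wells lacking GSTO1-1 enzyme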
TDP2 absorb = blocks human TDP2 phosphodiesterase activity; O95551; recombinant TDP2, T5PNP hydrolysis, p-nitrophenol absorbance 415 nm; inhibition, % at 12.8 µM; 370,000 tested, 0.34% active;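 active = inhibition above the mean of all tested compounds plus 3 SD, set per campaign, cut at about 25% in these data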;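 note: 0% = DMSO with enzyme and 100% = buffer with substrate but no TDP2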
Target sequence (O95551 whole entry, looked up): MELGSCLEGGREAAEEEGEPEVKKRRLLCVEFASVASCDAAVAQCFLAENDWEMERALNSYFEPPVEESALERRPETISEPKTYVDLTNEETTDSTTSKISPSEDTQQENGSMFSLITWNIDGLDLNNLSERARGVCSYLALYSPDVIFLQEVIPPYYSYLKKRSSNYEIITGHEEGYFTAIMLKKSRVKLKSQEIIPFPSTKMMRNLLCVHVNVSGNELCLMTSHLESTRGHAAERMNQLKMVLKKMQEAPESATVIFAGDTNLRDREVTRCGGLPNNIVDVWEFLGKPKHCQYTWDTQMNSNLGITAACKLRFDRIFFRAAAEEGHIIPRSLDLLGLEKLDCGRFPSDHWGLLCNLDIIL
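Material: recombinant human TDP2; quantity: TDP2 enzyme at 120 nM final; medium: Tris-HCl pH 7.5 with MgCl2; compound: single concentration, 12.8 µM nominal, with 1% DMSO; incubation: 2 h enzyme incubation at 37 °C; signal: epi absorbance; measure: percent inhibition; benchmarks: high control without enzyme, low control DMSO plus TDP2; repeats: singlicate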
Apaf1 inhib = human Apaf-1 inhibition | reconstituted apoptosome caspase-3 activity, DEVD-Rh110 fluorescence | 330,000 tested, 0.71% active | AID 489030 | inhibition, % at 20 µM | O14727; active = inhibition of at least 40% at 20 µM;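 note: plate controls were DMSO wells for no effect and DEVD-CHO caspase inhibitor wells for full effect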
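Material: reconstituted apoptosome with Apaf-1, cytochrome c, caspase-9, procaspase-3, dATP; medium: pH 7.5 Hepes buffer with CHAPS, BSA, DTT; also added: cytochrome c and DEVD-Rh110 substrate; timing: 30 min plus 50 min, RT; signal: Rh110 fluorescence intensity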
GASC-1 inh = human JMJD2C demethylase inhibition; Q9H3R0; GST-JMJD2C(1-420) H3K9me3 demethylation, DELFIA europium; inhibition, % at 2.35 µM; 330,000 tested, 0.069% active; AID 2099;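 active = more than half of a compound's replicate wells show inhibition beyond 50%, single wells judged on their own value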;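 note: signal counts dimethyl H3K9 product captured on neutravidin plate; 0% = median of DMSO wells and 100% = 0.3 times that DMSO median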
GSTO1 inh conf = confirmation of human GSTO1 inhibitors. shares compounds with GSTO1 counter. recombinant GSTO1, probe fluorescence polarization. inhibition, % at 5.96 µM. 2,400 tested, 54% active. AID 2176;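 active = inhibition above the primary screen's cutoff, its mean inhibition plus 3 SD, cut at about 35% in these data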;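 note: loss of polarization as inhibitors block binding of rhodamine sulfonate ester activity probe; 0% = GSTO1 with DMSO and 100% = wells lacking GSTO1 enzyme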
GSTO1 ABPP inh = inhibitors of recombinant human GSTO1; shares compounds with GSTO1 counter; gel ABPP SE-Rh probe fluorescence; inhibition, % at 1 µM; 130 tested, 30% active;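 active = inhibition of the enzyme GSTO1 above about 75%, limit read from the data; inactive = inhibition below that limit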
Numbers without * were called inactive; ! = not confirmed by another sample. Compounds with a hit are over-represented: about 1.6% of the library has one in this group of screens.

Results for CN1C2=N[C@H](c3ccccc3)CC(=O)N2/C(=C\c2ccccc2)C1Cc1ccccc1 (stereo partly drawn) ?
TDP2 absorb: 3

How did COc1ccc(CNC(=O)c2c(O)c3cc(OC)c(OC)cc3[nH]c2=O)cc1OC do in these assays?
UBC9 SUMO inh: 18; TDP2 absorb: 8; Apaf1 inhib: -13; GASC-1 inh: 22

How did Oc1cccc(NC(=S)Nc2ccc(SC(F)F)cc2)c1 do in these assays?
UBC9 SUMO inh: 13; PAD4 FP inh: -3; GSTO1 counter: -6; TDP2 absorb: -2; Apaf1 inhib: -9; GASC-1 inh: -9

What do the screens show for `COc1ccc2nc(-n3c(C)ccc3C)sc2c1`?
UBC9 SUMO inh: 16; PAD4 FP inh: 1; GSTO1 counter: 20; TDP2 absorb: 0; Apaf1 inhib: 0; GASC-1 inh: 6

How did COc1ccc(N(Cc2cc(=O)[nH]c3ccccc23)C(=O)CCl)cc1 do in these assays?
UBC9 SUMO inh: -6; PAD4 FP inh: 6; GSTO1 counter: 79*; TDP2 absorb: 10; Apaf1 inhib: -4; GASC-1 inh: 13; GSTO1 inh conf: 95*; GSTO1 ABPP inh: 44

Results for Cc1cccc(N(Cc2cc(=O)[nH]c3ccccc23)C(=O)CCl)c1 ?
UBC9 SUMO inh: -13; PAD4 FP inh: 14; GSTO1 counter: 90*; TDP2 absorb: -2; Apaf1 inhib: 15; GASC-1 inh: 9; GSTO1 inh conf: 91*; GSTO1 ABPP inh: 76*

How did CCCCOP(=O)(OCCCC)C1(NS(=O)(=O)c2ccccc2)C=CC(=O)c2ccccc21 (stereo not drawn) do in these assays?
UBC9 SUMO inh: -25; PAD4 FP inh: -21; GSTO1 counter: 50*; TDP2 absorb: 17; Apaf1 inhib: 20; GASC-1 inh: 10; GSTO1 inh conf: 18

What do the screens show for `Fc1ccccc1-c1csc(=Nc2cccnc2)n1CCCn1ccnc1`?
UBC9 SUMO inh: 14; PAD4 FP inh: -4; GSTO1 counter: 41*; TDP2 absorb: -4; Apaf1 inhib: 20; GASC-1 inh: 0; GSTO1 inh conf: 5

What do the screens show for `CCCn1c(=O)c(C(=O)NCCc2ccc(Cl)cc2)c(O)c2ccccc21`?
UBC9 SUMO inh: -10; TDP2 absorb: 0; Apaf1 inhib: -11; GASC-1 inh: 0

How did COC(=O)[C@]12C[C@H](CC(=O)N3CCCC3)C(=O)N(Cc3ccc(Cl)cc3Cl)C1=C[C@H](C(C)C)O[C@@H]2C1CC1 do in these assays?
TDP2 absorb: -6

Results for O=[N+]([O-])c1ccc2[nH]c(O)c(N=NC(=S)NCC3CCCO3)c2c1 (stereo not drawn) ?
UBC9 SUMO inh: -16; PAD4 FP inh: -3; GSTO1 counter: 40*; TDP2 absorb: -2; Apaf1 inhib: -17; GASC-1 inh: -2; GSTO1 inh conf: 45*

What do the screens show for `COc1ccc(N=C(N)NC(=O)OCc2ccccc2)cc1`?
TDP2 absorb: -2

How did Cn1c(=O)[nH]c2c(Br)nccc21 do in these assays?
TDP2 absorb: -2

What do the screens show for `COC(=O)[C@@H]1N=C(c2ccc(OC)cc2)O[C@]12C(=O)N(Cc1cn(-c3ccccc3)nn1)c1cccc(Cl)c12`?
TDP2 absorb: -8

Results for CC[C@H](C)/C=C/C1=CC2=C(Cl)C(=O)[C@@]3(C)OC(=O)C(C(=O)[C@H](C)[C@@H](C)O)=C3C2=CO1 ?
PAD4 FP inh: 8; GSTO1 counter: 47*; Apaf1 inhib: 1; GASC-1 inh: 4; GSTO1 inh conf: 32

How did C#CCOCCOCCOCCNc1nc(N2CCN(C(=O)CCCCCCCCCCNC(=O)Cn3cc(C[C@@H](C)O)nn3)CC2)nc(N2CCN(C(=O)CCCCCCCCCCNC(=O)[C@H](CCCCN)n3cc(CCCC(=O)O)nn3)CC2)n1 do in these assays?
PAD4 FP inh: -5; GSTO1 counter: -7; TDP2 absorb: 4; Apaf1 inhib: 28; GASC-1 inh: -5

How did C#CCCCN([C@@H](CC(C)C)C(=O)OC)S(=O)(=O)c1ccc(F)cc1Br do in these assays?
TDP2 absorb: -8

Results for CN1CCN(C2=C(Cl)C(=O)C(c3cnc(N4CCCCC4)s3)=C(Cl)C2=O)CC1 ?
UBC9 SUMO inh: 24; PAD4 FP inh: 23*; GSTO1 counter: 84*; Apaf1 inhib: 84*; GASC-1 inh: -7; GSTO1 inh conf: 19

Results for CC(=O)Nc1ccc(S(=O)(=O)NCCSc2ccccn2)cc1 ?
UBC9 SUMO inh: 3; PAD4 FP inh: 4; GSTO1 counter: 1; TDP2 absorb: 10; Apaf1 inhib: 1; GASC-1 inh: 27

How did Cc1nc2c(O)cccc2cc1CO do in these assays?
UBC9 SUMO inh: -16; PAD4 FP inh: 2; GSTO1 counter: 50*; TDP2 absorb: -6; Apaf1 inhib: 6; GASC-1 inh: 13; GSTO1 inh conf: 4

How did COc1ccc(C(C(=O)NC2CCCCC2)N(C(=O)CCl)c2ccc(Cl)cc2)cc1 (stereo not drawn) do in these assays?
UBC9 SUMO inh: 5; PAD4 FP inh: 3; GSTO1 counter: 97*; Apaf1 inhib: 22; GASC-1 inh: -10; GSTO1 inh conf: 89*; GSTO1 ABPP inh: 91*

What do the screens show for `CCc1ccc(-c2nc(CCl)cs2)cc1`?
UBC9 SUMO inh: 2; PAD4 FP inh: 1; GSTO1 counter: 92*; TDP2 absorb: -6; Apaf1 inhib: 5; GASC-1 inh: -3; GSTO1 inh conf: 98*; GSTO1 ABPP inh: 81*

Results for Oc1ccc(-c2csc(Nc3cccc4ccccc34)n2)cc1O ?
UBC9 SUMO inh: 34; PAD4 FP inh: -21; GSTO1 counter: 62*; TDP2 absorb: -7; Apaf1 inhib: 20; GASC-1 inh: -8; GSTO1 inh conf: 5

What do the screens show for `CC(=O)N1CCc2[nH]c3ccc(C)cc3c2C1`?
UBC9 SUMO inh: 4; PAD4 FP inh: 7; GSTO1 counter: 54*; TDP2 absorb: 7; Apaf1 inhib: 37; GASC-1 inh: 2; GSTO1 inh conf: 2

What do the screens show for `Cc1ccc(-c2c(NC(=O)c3ccccc3)nc3ncccn23)cc1`?
TDP2 absorb: -9

What do the screens show for `Cc1c(C(=O)c2no[n+]([O-])c2C(=O)c2cnn(C)c2C)cnn1C`?
UBC9 SUMO inh: 18; PAD4 FP inh: 6; GSTO1 counter: 40*; TDP2 absorb: 0; Apaf1 inhib: 7; GASC-1 inh: -6; GSTO1 inh conf: 25

What do the screens show for `COc1ccc(NC(=O)CSCc2cc(=O)n3nc(C4CC4)sc3n2)cc1`?
UBC9 SUMO inh: -3; PAD4 FP inh: 1; GSTO1 counter: 38*; TDP2 absorb: 7; Apaf1 inhib: 3; GASC-1 inh: -3; GSTO1 inh conf: 18
